From ChEMBL document CHEMBL1255435, “Mechanism of resistance of hepatitis C virus replicons to structurally distinct cyclophilin inhibitors” (Antimicrob Agents Chemother, 2010)

Tests used:
Hepatitis C virus [1] = test: Antiviral activity against HCV subtype 1b Con1 harboring NIM-resistant NS5A gene infected in human HuH7 cells assessed as reduction in viral RNA level after 48 hrs by qRT-PCR analysis; settings: Con1, Huh-7, 48 h
Hepatitis C virus [2] = test: Antiviral activity against cyclosporine A/NIM-resistant HCV subtype 1b Con1 infected in human HuH7 cells assessed as reduction in viral RNA level after 48 hrs by qRT-PCR analysis; settings: Con1, Huh-7, 48 h
Hepatitis C virus [3] = test: Antiviral activity against cyclosporine A/NIM811-resistant HCV subtype 1b Con1 infected in human HuH7 cells assessed as reduction in viral RNA level after 48 hrs by qRT-PCR analysis relative to control; assay type: functional, Hepacivirus hominis, Huh-7
Outline: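 Clone A replicon cells were resistance-selected by 8-week passage with increasing CsA up to 5 μM, then 5 μM NIM811 for 5 more weeks, with 250 μg/ml G418. Control cells were passaged in 0.2% DMSO for the same period. Both were seeded at 10,000/well and treated 48 h with serial dilutions in 2% FBS/0.5% DMSO. HCV RNA was measured by qRT-PCR, normalized to total RNA. EC50 expressed as fold over DMSO control.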

Hepatitis C virus [4] = test: Antiviral activity against HCV subtype 1b Con1 infected in human HuH7 cells assessed as reduction in viral RNA level after 48 hrs by qRT-PCR analysis; assay type: functional, organism-based, Hepacivirus hominis; settings: Con1, Huh-7, 48 h
Outline: (§1)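 Con1 genotype 1b subgenomic replicon Huh7 cells (clone A or derived lines) were seeded at 10,000/well overnight without G418. They were treated 48 h with serially diluted compound in 2% FBS and 0.5% DMSO. HCV RNA was measured by TaqMan qRT-PCR and normalized to total RNA. Six replicates per point; EC50 is the concentration giving 50% reduction in HCV RNA.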

Hepatitis C virus [5] = test: Antiviral activity against cyclosporine A/NIM811-resistant HCV subtype 1b Con1 infected in human HuH7 cells assessed as reduction in viral RNA level after 48 hrs by qRT-PCR analysis; assay type: functional, organism-based, Hepacivirus hominis; settings: Con1, Huh-7, 48 h
Outline: as §1

Hepatitis C virus [6] = test: Antiviral activity against HCV subtype 1b Con1 harboring wild type protease infected in human HuH7 cells assessed as reduction in viral RNA level after 48 hrs by qRT-PCR analysis; assay type: functional, organism-based, Hepacivirus hominis; settings: Con1, Huh-7, 48 h
Outline: as §1

Hepatitis C virus [7] = test: Antiviral activity against wild type HCV subtype 1b Con1 infected in human HuH7 cells assessed as reduction in viral RNA level after 48 hrs by qRT-PCR analysis; assay type: functional, organism-based, Hepacivirus hominis; settings: Con1, Huh-7, 48 h
Outline: as §1

Hepatitis C virus [8] = test: Antiviral activity against HCV subtype 1b Con1 infected in cyclosporine A/NIM-resistant human HuH7 cells assessed as reduction in viral RNA level after 48 hrs by qRT-PCR analysis; assay type: functional, organism-based, Hepacivirus hominis; settings: Con1, Huh-7, 48 h
Outline: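 CsA/NIM-resistant cells were cured of replicon: G418 removed, then 1 μM BILN2061 for 2 weeks and 5 μM for 2 more. Wild-type pCon1 replicon RNA was electroporated back in and cells selected in 250 μg/ml G418 for at least 2 weeks. Pooled colonies were treated 48 h with compound; EC50 came from qRT-PCR HCV RNA normalized to total RNA.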

Hepatitis C virus [9] = test: Antiviral activity against HCV subtype 1b Con1 harboring NS5A and NS5B C575G mutant […] infected in human HuH7 cells assessed as reduction in viral RNA level after 48 hrs by qRT-PCR analysis; assay type: functional, organism-based, Hepacivirus hominis; settings: Con1, Huh-7, 48 h
Hepatitis C virus [10] = test: Antiviral activity against HCV subtype 1b Con1 infected in human HuH7 cells assessed as reduction in viral RNA level after 48 hrs by qRT-PCR analysis relative to control; assay type: functional, Hepacivirus hominis, Huh-7
Outline: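 Subgenomic genotype 1b Con1 replicon cells (clone A and derived lines) seeded 10,000/well overnight without G418, then treated 48 h with serially diluted compound in 2% FBS, 0.5% DMSO. HCV RNA quantified by TaqMan qRT-PCR, normalized to total RNA; six replicates per point. Percent inhibition versus control cells; EC50 is the concentration reducing HCV RNA by 50%.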

Hepatitis C virus [11] = test: Antiviral activity against cyclosporine A-resistant HCV subtype 1b Con1 infected in human HuH7 cells assessed as reduction in viral RNA level after 48 hrs by qRT-PCR analysis; settings: Con1, Huh-7, 48 h
Hepatitis C virus [12] = test: Antiviral activity against HCV subtype 1b Con1 infected in human HuH7 cells assessed as reduction in viral RNA level after 48 hrs by MTS assay; settings: Con1, Huh-7, 48 h

Structure (SMILES): C/C=C/C[C@@H](C)[C@@H](O)[C@H]1C(=O)N[C@@H](CC)C(=O)N(C)CC(=O)N(C)[C@@H]([C@@H](C)CC)C(=O)NC(C(C)C)C(=O)N(C)[C@@H](CC(C)C)C(=O)N[C@@H](C)C(=O)N[C@H](C)C(=O)N(C)C(CC(C)C)C(=O)N(C)[C@@H](CC(C)C)C(=O)N(C)[C@@H](C(C)C)C(=O)N1C (single isomer, unassigned) [NIM811]
- EC50 (Hepatitis C virus [1]): 940 nM
- EC50 (Hepatitis C virus [2]): 3500 nM
- fold change (FC) (Hepatitis C virus [3]): 17.9
- EC50 (Hepatitis C virus [4]): 84 nM
- EC50 (Hepatitis C virus [5]): 1500 nM
- EC50 (Hepatitis C virus [6]): 230 nM
- EC50 (Hepatitis C virus [7]): 120 nM
- EC50 (Hepatitis C virus [8]): 170 nM
- EC50 (Hepatitis C virus [9]): 1140 nM
- fold change (FC) (Hepatitis C virus [10]): 1
- EC50 (Hepatitis C virus [11]): 830 nM

Structure (SMILES): COc1ccc2c(O[C@@H]3C[C@H]4C(=O)N[C@]5(C(=O)O)C[C@H]5/C=C\CCCCC[C@H](NC(=O)OC5CCCC5)C(=O)N4C3)cc(-c3csc(NC(C)C)n3)nc2c1 [CILUPREVIR]
- EC50 (Hepatitis C virus [4]): 1.4 nM

Structure (SMILES): C/C=C/C[C@@H](C)[C@@H](O)[C@H]1C(=O)N[C@@H](CC)C(=O)N(C)CC(=O)N(C)[C@@H](CC(C)C)C(=O)N[C@@H](C(C)C)C(=O)N(C)[C@@H](CC(C)C)C(=O)N[C@@H](C)C(=O)N[C@H](C)C(=O)N(C)[C@@H](CC(C)C)C(=O)N(C)[C@@H](CC(C)C)C(=O)N(C)[C@@H](C(C)C)C(=O)N1C [CYCLOSPORINE]
- EC50 (Hepatitis C virus [2]): > 10000 nM
- EC50 (Hepatitis C virus [12]): 210 nM
- EC50 (Hepatitis C virus [11]): 3390 nM
